Laboratory results published in ChEMBL document CHEMBL4354866, “TREK Channel Family Activator with a Well-Defined Structure-Activation Relationship for Pain and Neurogenic Inflammation” (J Med Chem, 2020).
Calls of active or inactive are those of the source.

What was measured:
[1] = biological target: T1, Potassium channel subfamily K member 2 (Homo sapiens) (UniProt O95069); assay: Activation of recombinant human TREK1 expressed in HEK293T cells assessed as increase in K+ current amplitude measured after compound washout by whole cell voltage clamp electrophysiological analysis; type: cell-based
T1 sequence (whole entry): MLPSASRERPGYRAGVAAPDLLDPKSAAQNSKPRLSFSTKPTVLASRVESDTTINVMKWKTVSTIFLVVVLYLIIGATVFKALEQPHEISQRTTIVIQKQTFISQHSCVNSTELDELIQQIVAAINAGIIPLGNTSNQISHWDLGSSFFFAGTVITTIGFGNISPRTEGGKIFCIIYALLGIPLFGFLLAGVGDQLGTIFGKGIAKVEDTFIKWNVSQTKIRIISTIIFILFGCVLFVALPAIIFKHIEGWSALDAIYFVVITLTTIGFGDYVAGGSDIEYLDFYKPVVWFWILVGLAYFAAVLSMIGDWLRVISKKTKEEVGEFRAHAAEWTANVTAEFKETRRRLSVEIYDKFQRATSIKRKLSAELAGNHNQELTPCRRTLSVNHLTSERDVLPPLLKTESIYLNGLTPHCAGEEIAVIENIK
Outline: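 HEK-293T cells expressing human TREK-1, whole-cell clamp. Current recorded during extracellular compound application and again after washout.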

[2] = biological target: T2, Potassium channel subfamily K member 4 (Homo sapiens, UniProt Q9NYG8); assay: Activation of recombinant human TRAAK expressed in HEK293T cells assessed as increase in K+ current amplitude by whole cell voltage clamp electrophysiological analysis; type: cell-based
T2 sequence (Q9NYG8 whole entry): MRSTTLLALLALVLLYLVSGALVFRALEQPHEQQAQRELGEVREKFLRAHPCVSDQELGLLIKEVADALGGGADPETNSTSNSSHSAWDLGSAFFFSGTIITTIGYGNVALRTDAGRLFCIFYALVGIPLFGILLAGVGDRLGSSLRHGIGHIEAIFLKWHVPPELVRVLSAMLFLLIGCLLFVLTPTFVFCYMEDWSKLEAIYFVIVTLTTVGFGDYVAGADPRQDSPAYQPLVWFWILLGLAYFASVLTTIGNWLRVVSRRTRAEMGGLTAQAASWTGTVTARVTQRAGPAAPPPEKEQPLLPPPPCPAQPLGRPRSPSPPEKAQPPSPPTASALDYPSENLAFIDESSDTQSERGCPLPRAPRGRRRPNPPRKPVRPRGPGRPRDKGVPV
Outline: (§1)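 Transiently transfected HEK-293T cells, whole-cell voltage clamp. Held at -60 mV, 500-ms ramp -120 to +60 mV. Pipette (mM) 140 KCl, 5 EGTA, 10 HEPES, pH 7.4; external 145 NaCl, 4 KCl, pH 7.3. Compound diluted from 10 mM DMSO stock and applied extracellularly. Current increase over control fitted to concentration–response curves for EC50.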

[3] = biological target: T3, Potassium channel subfamily K member 18 (Homo sapiens) (UniProt Q7Z418); assay: Activation of recombinant human TRESK expressed in HEK293T cells assessed as increase in K+ current amplitude at 10 uM by whole cell voltage clamp electrophysiological analysis; type: cell-based
T3 sequence (whole entry): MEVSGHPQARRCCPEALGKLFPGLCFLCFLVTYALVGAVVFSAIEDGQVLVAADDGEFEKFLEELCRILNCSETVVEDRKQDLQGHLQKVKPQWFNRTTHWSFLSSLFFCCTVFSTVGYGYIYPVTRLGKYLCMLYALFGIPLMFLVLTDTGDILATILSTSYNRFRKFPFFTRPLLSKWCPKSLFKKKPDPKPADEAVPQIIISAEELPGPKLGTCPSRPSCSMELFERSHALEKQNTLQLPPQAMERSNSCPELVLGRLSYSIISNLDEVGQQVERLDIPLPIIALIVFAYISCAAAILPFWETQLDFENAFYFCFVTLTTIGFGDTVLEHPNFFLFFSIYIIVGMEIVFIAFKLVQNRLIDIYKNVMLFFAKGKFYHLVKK
Outline: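 HEK-293T cells transiently transfected with the human K2P channel. Whole-cell clamp at -60 mV, 500-ms ramp -120 to +60 mV. Pipette 140 KCl (pH 7.4), external 145 NaCl/4 KCl (pH 7.3). Compound 10 μM, diluted from 10 mM DMSO stock into external solution.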

[4] = test system: Potassium channel subfamily K member 2 (Homo sapiens), O95069 [Y285A]; assay: Activation of recombinant human TREK1 Y285A mutant expressed in HEK293T cells assessed as increase in K+ current amplitude by whole cell voltage clamp electrophysiological analysis; type: cell-based; outline: as §1
[5] = Drug uptake in BALB/c mouse plasma at 5 mg/kg, ip administered as single dose by LC-MS/MS analysis; type: ADME, organism-based; settings: in vivo
Outline: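 BALB/c mice (n = 6) given a single 5 mg/kg i.p. dose as a 0.5 mg/ml solution in 5% DMSO/5% Tween 80/90% saline. Plasma sampled at 0.083–8 h. Concentrations measured by LC-MS/MS against spiked standard curves; AUC, Tmax, Cmax and T1/2 calculated by non-compartmental analysis of mean concentrations.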

Mus musculus [6] = assay: Analgesic activity in cerulein-induced mouse model of acute pancreatitis assessed as reduction in mechanical allodynia at 10 mg/kg, ip administered at 2 hrs interval for 10 hrs starting from post-first cerulein challenge and measured 0.5 hrs post-last cerulein challenge by von frey test; type: functional, organism-based
Outline: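 Acute pancreatitis induced by 7 hourly i.p. injections of cerulein (50 µg/kg in ice-cold PBS); controls received PBS. Compound 10 mg/kg i.p. or vehicle at 2, 4, 6, 8 and 10 h. Von Frey testing (ascending filaments) started 0.5 h after the last cerulein injection.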

Mus musculus [7] = assay: Analgesic activity in cerulein-induced mouse model of acute pancreatitis assessed as reduction in myeloperoxidase activity at 10 mg/kg, ip administered at 2 hrs interval for 10 hrs starting from post-first cerulein challenge and measured 12 hrs post-first cerulein challenge; type: functional, organism-based
Outline: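 Cerulein pancreatitis: 7 hourly i.p. injections of 50 µg/kg; 10 mg/kg compound i.p. at 2, 4, 6, 8 and 10 h. Mice killed at 12 h and pancreas harvested for MPO activity and H&E histology. Ten random fields per slide scored blind by two observers for edema, inflammatory infiltration and acinar necrosis; n = 6.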

Mus musculus [8] = assay: Analgesic activity in CFA-induced mouse model of chronic inflammatory pain assessed as increase in paw withdrawal latency at 5 mg/kg, ip measured up to 60 mins by Hargreaves test; type: functional, organism-based
Outline: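 CFA (20 μl) injected subcutaneously into the left hindpaw of mice. Compound given i.p. in 5% DMSO/5% Tween 80/90% saline. Heat withdrawal latency recorded with a 5 min inter-stimulation period.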

Mus musculus [9] = assay: Analgesic activity in mouse model of spared nerve injury assessed as reduction in cold hyperalgesia at 5 mg/kg, ip measured at 7 days interval for up to 21 days post spared nerve injury by cold plantar test; type: functional, organism-based
Outline: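 SNI mice acclimated 3 days on a 6 mm glass plate; compound 5 mg/kg i.p. A dry-ice-packed syringe was applied to the centre of the left hindpaw. Withdrawal latency timed by stopwatch, cut-off 30 s; n = 8–10.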

Cc1ccc2nc(-c3ccc(NC(=O)[C@@H]4CC[C@H](C(=O)O)C4)cc3)sc2c1
Activity [1]: inactive
EC50 [2]: 15.3 µM
Activity [3]: Active
Activity [4]: inactive
Drug uptake [5]: Active
Activity (Mus musculus [6]): Active
Activity (Mus musculus [7]): Active
Activity (Mus musculus [8]): Active
Activity (Mus musculus [9]): Active
